MsrA act – bovine methionine sulfoxide reductase A activation | activation, % at 10.6 µM | AID 602163 | purified bovine MsrA, absorbance read-out | 0.3% of 360,000 active; in the data active = activation above about 7.5%;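 note: 0% = vehicle and 100% = reference activator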
Tb MetRS inh – blocks T. brucei methionyl-tRNA synthetase activity | 0.4% of 360,000 active | purified T. brucei MetRS, ATP depletion, Kinase-Glo luminescence | inhibition, % at 11.9 µM;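 active = inhibition above a per-plate cutoff of the control wells' mean inhibition plus 3 SD, cut at about 5.5% in these data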;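 note: 0% = DMSO wells median and 100% = median of wells with control inhibitor compound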
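Material: parasite MetRS enzyme / Replication: singlicate, one well per compound / Signal: luminescence of leftover ATP / Schedule: 2 h aminoacylation at 25 °C after 15 min preincubation / Medium: HEPES-MgCl2-KCl buffer plus DTT, spermine, BSA, pyrophosphatase / Doses: 11.9 µM single point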
proCasp7 act – counter-screen: procaspase-7 (human) activation; P55210; recombinant procaspase-7, Ac-DEVD-pNA absorbance 405 nm; D23A/D198A/D206A triple mutant, cannot self-cleave; scale: DMSO 0, 5 µM enzyme 100; activation, % at 8.5 µM; 0.093% of 330,000 active; AID 463210;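 active = percent activation above the screen-wide mean plus 3 SD, cut at about 25% in these data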
Target sequence (P55210 whole entry D23A/D198A/D206A): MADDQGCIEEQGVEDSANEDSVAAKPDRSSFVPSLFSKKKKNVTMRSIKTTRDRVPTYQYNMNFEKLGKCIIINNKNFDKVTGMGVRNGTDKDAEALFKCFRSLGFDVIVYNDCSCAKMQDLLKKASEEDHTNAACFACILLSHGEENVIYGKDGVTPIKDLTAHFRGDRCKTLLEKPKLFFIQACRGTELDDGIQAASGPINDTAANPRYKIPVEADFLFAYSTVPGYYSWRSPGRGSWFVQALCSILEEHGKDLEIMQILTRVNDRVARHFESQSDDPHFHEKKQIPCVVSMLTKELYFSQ
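System: Uncleavable procaspase-7 mutant enzyme; Amount: 2 µM procaspase-7 mutant as dispensed; Schedule: 1 h compound preincubation, 2 h substrate cleavage, 25 °C; Measured by: 405 nm absorbance of p-nitroaniline; Evaluation: percent activation from buffer-corrected 0–120 min absorbance change; Control set: low DMSO alone, high DMSO plus 5 µM PC-7.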
proCasp3 act – activators of human procaspase-3 | recombinant procaspase-3 D3A, Ac-DEVD-pNA absorbance 405 nm | activation, % at 8.5 µM | P42574 | AID 463141 | 0.11% of 330,000 active;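 active = activation above the mean of all tested compounds plus 3 SD, cut at about 21% in these data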;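 note: 0% = DMSO alone and 100% = DMSO wells spiked with extra 5 µM PC-3 D3A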
Target sequence (P42574 whole entry D9A/D28A/D175A): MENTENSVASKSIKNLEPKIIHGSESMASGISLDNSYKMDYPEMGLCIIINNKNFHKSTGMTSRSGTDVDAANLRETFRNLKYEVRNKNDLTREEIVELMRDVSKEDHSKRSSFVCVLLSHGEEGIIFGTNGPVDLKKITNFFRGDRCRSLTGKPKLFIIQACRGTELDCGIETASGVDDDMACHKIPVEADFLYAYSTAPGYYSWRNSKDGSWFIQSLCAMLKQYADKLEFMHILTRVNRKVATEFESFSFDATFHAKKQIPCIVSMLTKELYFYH
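Assay system: Autoprocessing-dead procaspase-3 D3A mutant enzyme; also added: Ac-DEVD-pNA; doses: one concentration, 8.5 µM nominal, 0.8% DMSO; times: 1 h compound preincubation, 2 h substrate hydrolysis at 25 °C; technique: 405 nm absorbance of p-nitroaniline, reads at 0 and 120 min; measure: % activation between DMSO and enzyme-spiked controls; repeats: single replicate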
MsrA inhibitor – bovine MsrA inhibition; purified bovine MsrA, absorbance read-out; inhibition, % at 15.5 µM; 0.75% of 360,000 active;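 note: 0% = vehicle wells with enzyme and 100% = reference inhibitor wells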
MsrA inh confirm – confirmation of bovine MsrA inhibitors. purified bovine MsrA, absorbance read-out. inhibition, % at 15.5 µM. AID 651822. shares compounds with MsrA inhibitor. 41% of 2,300 active;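 note: coupled to thioredoxin reductase with NADPH and selenocystamine and DMSO as substrate; 0% = vehicle only and 100% = full effect of reference inhibitor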
* marks the source's active call; other numbers are inactive results; nt = no result shown. The list is not random: actives were taken first. Their share in the collection is about 1.5%. Cut-off read from the data, not from the text of the source, unless noted: active = inhibition above about 4.5%; inactive = the rest.

SMILES	MsrA act	Tb MetRS inh	proCasp7 act	proCasp3 act	MsrA inhibitor	MsrA inh confirm
O=C(/C(C=Nc1ccc(Br)cc1)=C(/O)c1ccco1)C(F)(F)F	-4	1	-10	-11	4.8*	3
C=CCOC(=O)C1=C(C)NC(SCC(N)=O)=C(C#N)C1c1ccc(C)cc1 (centres undefined)	-1	-1	5	-3	-1	nt
CCOC(=O)N1CCN(C(=O)c2cccn3c(=O)c4sccc4nc23)CC1	-1	0	-1	6	5.7*	4
C/C(=N\NC(N)=S)c1ccc(Cl)s1	-4	1	3	-12	5.7*	4.8*
O=C(O)CC1S/C(=N\N=C2\C(=O)Nc3ccccc32)N(c2ccc(O)cc2)C1=O (centres undefined)	-2	1	-11	-4	5.9*	4
COc1cc(/C=N/NC(=O)c2ccncc2)ccc1OCCN1CCCCC1	3	-1	-3	-8	5.4*	2
Clc1ccc(/C=N/Nc2ncnc3nc[nH]c23)cc1	-3	0	-2	-5	4	nt
CCCN1C=CC(=C/C=C(\C#N)C(=O)OCC)C=C1	nt	nt	-19	-23	nt	nt
Cc1ccn2c(=O)c(C(=O)O)cnc2c1	-2	0	-2	-7	4.7*	4
COc1cc2c(cc1OC)-c1cc(Nc3ccc(C(=O)O)cc3)nc(=O)n1CC2	-8	-1	3	5	4	nt
COC(=O)[C@]12CCCCC=C1N(Cc1ccc3c(c1)OCO3)C(=O)[C@H](CC(=O)NCC1CCCCC1)C2	nt	0	nt	nt	0	nt
Cc1ccc(Nc2ccc([N+](=O)[O-])nc2[N+](=O)[O-])cc1	-7	-1	-1	3	5.3*	5.0*
CCc1cc2c(=O)c(-c3nc4ccccc4n3C)c(C)oc2c(CN2CCOCC2)c1O	-10	0	9	3	5.0*	1
C=CCn1c(-c2ccccc2)nc(=S)c2c1CC(C)(C)OC2	-4	0	-12	-9	5.1*	4
O=C(N/N=C/c1ccc2c(c1)OCO2)c1cccs1	-10	-1	-21	1	6.1*	5
O=C(N/N=C/c1sc(N2CCOCC2)nc1-c1ccccc1)c1ccc(O)cc1	-5	0	-4	6	17*	10*
NS(=O)(=O)c1ccc(N/N=C/c2ccc(O)c(O)c2O)c([N+](=O)[O-])c1	-8	2	nt	nt	2	nt
COc1cc(/C=N/N=C2/NC(=O)C(CC(=O)O)S2)ccc1OCc1ccc(Cl)cc1 (centres undefined)	-7	1	-8	-3	5.3*	6.0*
COc1ccc(/C=C/C(=O)NC(=S)NNC(=O)c2cnccn2)cc1	-4	0	5	10	1	nt
COc1ccc(-c2cc(C(F)(F)F)n3nc(C(=O)O)nc3n2)cc1	-5	-1	7	2	5.1*	4
Cc1ccc(/C=N/NC(=O)c2ccc3nc[nH]c3c2)s1	-3	0	6	-4	7.3*	5.7*
COC(=O)N1Cc2ccnnc2CC1c1ccccc1-c1ccc(F)cc1 (centres undefined)	nt	nt	nt	nt	1	nt
COc1ccccc1CCn1cnc(-c2cccc(F)c2)c1CC(C)C	nt	nt	nt	nt	0	nt
CC(C)C[C@H](NC(=O)c1ccccn1)C(=O)N1CCC[C@H]1C(=O)NCc1ccccc1	nt	nt	nt	nt	-1	nt
COc1cc(C(=O)N/C(=C\c2cn(C)c3ccccc23)C(=O)NCCN2CCOCC2)cc(OC)c1OC	-6	-1	-8	9	5.3*	4
SMILES	MsrA act	Tb MetRS inh	proCasp7 act	proCasp3 act	MsrA inhibitor	MsrA inh confirm
CCn1cc(C(=O)N2CCN(c3ccc(C(C)=O)cc3)CC2)c2cc(OC)c(OC)cc2c1=O	-17	-1	11	3	6.5*	4
O=C(O)c1ccc(/C=C(\c2nc3ccccc3[nH]2)c2nc3ccccc3s2)cc1	-11	1	6	1	5.4*	5.3*
N#C/C(C(=O)N1CCOCC1)=C1\Nc2ccccc2S1	-7	0	8	-4	7.9*	5.7*
Fc1ccccc1/C=N/Nc1ncnc2nc[nH]c12	-5	0	-4	7	8.9*	4
C#Cc1cccc(Nc2nc(NCCOC)nc3ccsc23)c1	-4	0	nt	nt	12*	11*
COC(=O)C1=C(C)N(C)C(=NCc2ccccc2)NC1c1ccccc1 (centres undefined)	nt	nt	nt	nt	0	nt
CCc1nnc(NC(=O)c2c(-c3ccccc3)noc2C)s1	-2	-1	-11	2	2	nt
O=C(O)c1ccccc1C(=O)Nc1ccc(Nc2ccc([N+](=O)[O-])cc2[N+](=O)[O-])cc1	-13	-1	-5	-2	5.1*	3
CC(=O)Cc1nsc(NC(=O)c2ccc(-c3ccc(F)cc3)o2)n1	-6	-1	7	1	7.0*	5.4*
NC(=N\N=Cc1ccco1)/C(N)=N/N=Cc1ccco1	0	0	nt	nt	4.8*	6.4*
O=S1(=O)CCSC[C@@H](CN2CCCC2)N1	nt	nt	nt	nt	0	nt
COc1ccc(NC(=O)Nc2ccc3c(c2)C(=O)N([C@H](C)CO)C[C@H](C)[C@H](CN(C)C)OCCCC[C@@H](C)O3)cc1	nt	nt	nt	nt	0	nt
O=C(CN1CCN(Cc2ccccc2)CC1)N/N=C\C=C/c1ccco1	-14	0	3	9	6.9*	5.5*
COc1cc2cc(C(=O)N/N=C/c3ccccc3Cl)[nH]c2cc1OC	-15	-1	12	2	1	nt
O=C(NCc1ccccc1)[C@H]1CCCN1C(=O)[C@H]1CCCN1C(=O)c1ccccc1	nt	nt	nt	nt	1	nt
N#Cc1cc(C#N)c(N2CCN(c3ccccn3)CC2)nc1N	-2	-1	13	4	4.7*	3
C#CCNC(=O)c1cc2cccnc2nc1N	nt	nt	nt	nt	2	nt
O=C1NCCN1C(=O)c1cccc(Cl)c1	0	-1	-3	0	12*	9.9*
CCN(CC)c1ccc(/C=N/NC(=O)c2ccc3c(c2)OCCO3)cc1	-1	0	nt	nt	3	nt
CC1(C)CC(=O)C(C=Nc2ccc(O)cc2)=C(O)C1	-4	-1	-8	3	5.4*	4
O=C(/C=C/c1cccs1)c1ccc(N2CCOCC2)cc1	-4	0	2	0	6.1*	2
C/C(=N\NC(=O)c1ccc(N/N=C(\C)c2ccncc2)cc1)c1ccncc1	0	-1	-8	-2	5.8*	6.2*
CCCc1n[nH]c2c1/C(=N\OCC)CC(C)(C)C2	-1	2	8	-8	4.8*	2

Screens deposited in PubChem by The Scripps Research Institute Molecular Screening Center.
